Laboratory results published in ChEMBL document CHEMBL1122595, “Stereochemical considerations and the antiinflammatory activity of 6-amino-6,7,8,9-tetrahydro-5H-benzocyclohepten-5-ols and related derivatives” (1984).

Tests used:
[1] = test system: Rattus norvegicus; assay: Antiinflammatory activity in rats by using reverse passive Arthus reaction (RPAR) assay at dose level of 50 mg/Kg by peroral administration; format: functional
Summary of the method: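 Rats fasted 24 h before and during study, water ad libitum; groups of at least six dosed by gavage in methylcellulose 1 h before iv (penile vein) BSA 1 mg sensitization under light ether; 1 h later subplantar anti-BSA 0.1 mg in right hind paw. Paw volume by mercury plethysmograph immediately and 2 h postchallenge; percent inhibition vs MC controls, ANOVA (Duncan, Dunnett).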

[2] = organism: Rattus norvegicus; assay: The relative potency was evaluated by considering the potency of indomethacin as 1; format: functional
Summary of the method: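 Rat reverse passive Arthus paw oedema (oral gavage in methylcellulose 1 h before iv BSA, subplantar anti-BSA 1 h later, plethysmograph change over 2 h); three to five dose points; ED50 and potency relative to indomethacin standard derived by linear regression.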

Row | Structure (SMILES) | Inhibitory response [1] [%] | Relative potency [2]
1 | NC[C@@H](O)c1ccccc1 | 21 | –
2 | CC(C)c1ccc2c(c1)C(O)C(N)CCC2 (stereo unspecified) | 100 | 0.12
3 | O=C1N[C@@H]2CCCc3cccnc3[C@@H]2O1 | 82 | 0.3
4 | CS(=O)(=O)c1ccc2c(c1)C(O)C(N)CCC2 (stereo unspecified) | 5 | –
5 | N[C@@H]1CCCc2cccnc2[C@@H]1O | 28 | –
6 | NC[C@H]1c2ccccc2CCC[C@H]1O | 8 | –
7 | CC(C)Sc1ccc2c(c1)C(O)C(N)CCC2 (stereo unspecified) | 39 | –
8 | COc1ccc2c(c1)CCCC1NC(=O)OC21 (stereo unspecified) | 0 | –
9 | CSc1ccc2c(c1)CCCC(N)C2O (stereo unspecified) | 84 | 0.04
10 | COc1cc2c(cc1OC)C(O)C(N)CCCC2.Cl (stereo unspecified) | 0 | –
11 | Cl.N[C@@H]1CCCc2cccnc2[C@@H]1O | 36 | –
12 | Cl.N[C@@H]1CSCc2ccccc2[C@@H]1O | 2 | –
13 | Cl.NC1CCCc2cc(F)ccc2C1O (stereo unspecified) | 100 | 0.18
14 | Cl.NC1CCCc2ccc([N+](=O)[O-])cc2C1O (stereo unspecified) | 100 | 0.25
15 | COc1ccc2c(c1)CCCC(N)C2O (stereo unspecified) | 80 | 0.1
16 | C[S+]([O-])c1ccc2c(c1)C(O)C(N)CCC2 (stereo unspecified) | 7 | –
17 | NC1CCCc2ccc(F)cc2C1O (stereo unspecified) | 96 | 0.15
18 | Cc1ccc2c(c1)CCCC(N)C2O (stereo unspecified) | 93 | 0.05
19 | NC[C@@H]1c2ccccc2CCC[C@H]1O | 0 | –
20 | Cc1ccc2c(c1)CCCC1NC(=O)OC21 (stereo unspecified) | 28 | –

Row | Structure (SMILES) | Inhibitory response [1] [%] | Relative potency [2]
21 | NC1CCCc2cc(Cl)ccc2C1O (stereo unspecified) | 94 | 0.08
22 | CC(=O)Nc1ccc2c(c1)C(O)C(N)CCC2 (stereo unspecified) | 18 | –
23 | Cl.NC1CCCc2ccccc2C1O (stereo in doubt; 4a) | 93 | –
24 | NC1CCCc2ccc(Cl)cc2C1O (stereo in doubt; 4aa) | 44 | –
25 | Cl.NC1CCCc2ccccc2C1O (stereo in doubt; 4b) | 98 | 0.15
26 | Cl.NC1CCCc2ccccc2C1O (stereo in doubt; 4c) | 11 | 0.02
27 | COc1cc2c(cc1OC)C(O)C(N)CCC2.Cl (stereo in doubt; 4dd) | 93 | 0.2
28 | COc1cc2c(cc1OC)C(O)C(N)CCC2.Cl (stereo in doubt; 4ee) | 13 | 0.03
29 | COc1cc2c(cc1SC)C(O)C(N)CCC2 (stereo in doubt; 4ff) | 81 | 0.05
30 | COc1cc2c(cc1SC)C(O)C(N)CCC2 (stereo in doubt; 4gg) | 29 | –
31 | COc1cc2c(cc1[S+](C)[O-])C(O)C(N)CCC2 (stereo in doubt; 4hh) | 8 | –
32 | COc1ccc2c(c1)C(O)C(N)CCC2 (stereo in doubt; 4i) | 98 | 0.75
33 | COc1cc2c(cc1[S+](C)[O-])C(O)C(N)CCC2 (stereo in doubt; 4ii) | 0 | –
34 | COc1ccc2c(c1)C(O)C(N)CCC2 (stereo in doubt; 4j) | 13 | 0.02
35 | CSc1ccc2c(c1)C(O)C(N)CCC2 (stereo in doubt; 4k) | 90 | 0.56
36 | CSc1ccc2c(c1)C(O)C(N)CCC2 (stereo in doubt; 4l) | 11 | 0.02
37 | CC(C)Oc1ccc2c(c1)C(O)C(N)CCC2 (stereo in doubt; 4m) | 77 | 0.18
38 | CC(C)Oc1ccc2c(c1)C(O)C(N)CCC2 (stereo in doubt; 4n) | 4 | –
39 | CC(C)(C)C(=O)OCOc1ccc2c(c1)C(O)C(N)CCC2 (stereo in doubt; 4q) | 16 | –
40 | CC(C)(C)C(=O)OCOc1ccc2c(c1)C(O)C(N)CCC2 (stereo in doubt; 4r) | 3 | –

Row | Structure (SMILES) | Inhibitory response [1] [%] | Relative potency [2]
41 | NC1CCCc2ccc(SCc3ccccc3)cc2C1O (stereo in doubt; 4v) | 99 | –
42 | NC1CCCc2ccc(SCc3ccccc3)cc2C1O (stereo in doubt; 4w) | 31 | –
43 | NC1CCCc2ccc(Cl)cc2C1O (stereo in doubt; 4z) | 94 | 0.34
44 | O=C1NC2CCCc3ccccc3C2O1 (stereo in doubt; 19a) | 77 | –
45 | O=C1NC2CCCc3ccccc3C2O1 (stereo in doubt; 19b) | 24 | –
46 | O=C1NC2CCCc3cc(Cl)ccc3C2O1 (stereo in doubt; 19e) | 9 | –
47 | O=C1NC2CCCc3cc(F)ccc3C2O1 (stereo in doubt; 19f) | 39 | –
48 | COc1ccc2c(c1)C1OC(=O)NC1CCC2 (stereo in doubt; 19g) | 20 | –
49 | CC(C)c1ccc2c(c1)C1OC(=O)NC1CCC2 (stereo in doubt; 19h) | 7 | –
50 | O=C1NC2CCCc3ccc(Cl)cc3C2O1 (stereo in doubt; 19i) | 9 | –
51 | O=C1NC2CCCc3ccc(F)cc3C2O1 (stereo in doubt; 19j) | 19 | –
52 | O=C1NC2CCCc3ccccc3C2O1 (stereo in doubt; 20a) | 92 | 0.06
53 | O=C1NC2CCCc3cc(Cl)ccc3C2O1 (stereo in doubt; 20d) | 18 | –
54 | O=C1NC2CCCc3cc(F)ccc3C2O1 (stereo in doubt; 20e) | 96 | 0.04
55 | COc1ccc2c(c1)C1OC(=O)NC1CCC2 (stereo in doubt; 20f) | 24 | –
56 | CC(C)c1ccc2c(c1)C1OC(=O)NC1CCC2 (stereo in doubt; 20g) | 37 | –
57 | O=C1NC2CCCc3ccc(Cl)cc3C2O1 (stereo in doubt; 20h) | 29 | –
58 | O=C1NC2CCCc3ccc(F)cc3C2O1 (stereo in doubt; 20i) | 78 | 0.03
